This note sets out measurements from ChEMBL document CHEMBL2413000, “Control of the intracellular levels of prostaglandin E₂ through inhibition of the 15-hydroxyprostaglandin dehydrogenase for wound healing” (Bioorg Med Chem, 2013).

Assay [1] deals with HaCaT. Description: Wound healing activity in scratch made human HaCaT cells at 5 uM after 48 hrs by inverted microscopic analysis relative to control. Type of assay: functional, cell-based. The gist of the method:
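HaCaT cells plated at ca. 5×10^5 per well in DMEM with 10% FBS and 10 µg/mL mitomycin, 37 °C, 5% CO₂, grown to ca. 80% confluence. Monolayer scratched with a 200 µL pipette tip, then incubated with 5 µM test agent; 1 ng TGF-β1 as positive control. Wound width imaged by inverted microscope at wounding and after 48 h, compared with untreated control.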

Assay [2] addresses T1, 15-hydroxyprostaglandin dehydrogenase [NAD(+)] (Homo sapiens) (UniProt P15428).
T1 sequence (whole entry): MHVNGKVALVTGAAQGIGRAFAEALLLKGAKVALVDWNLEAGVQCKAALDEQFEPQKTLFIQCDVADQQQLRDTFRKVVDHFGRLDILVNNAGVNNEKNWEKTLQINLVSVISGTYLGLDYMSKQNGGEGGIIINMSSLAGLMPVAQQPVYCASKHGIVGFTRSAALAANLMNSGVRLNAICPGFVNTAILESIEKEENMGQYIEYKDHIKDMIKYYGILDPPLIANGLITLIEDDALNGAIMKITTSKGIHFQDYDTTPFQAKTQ
Kind of assay: Inhibition of 15-PGDH in IL-1beta-stimulated human A549 cells assessed as increase in PGE2 level after 5 hrs by enzyme immunoassay. Type of assay: cell-based. The gist of the method:
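IL-1β-stimulated A549 cells (RPMI, 10% heat-inactivated FBS, 5% CO₂, 37 °C) exposed to inhibitors at various concentrations for 5 h. PGE₂ in the collected medium quantified by enzyme immunoassay.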

Assay [3] deals with T1, 15-hydroxyprostaglandin dehydrogenase [NAD(+)] (Homo sapiens). Kind of assay: Inhibition of 15-PGDH in IL-1beta-stimulated human A549 cells assessed as increase in PGE2 level at 5 uM after 12 hrs by enzyme immunoassay relative to control.
The target in assay [4] is T2, 15-hydroxyprostaglandin dehydrogenase [NAD(+)] (Homo sapiens, UniProt P15428).
T2 sequence (P15428 whole entry): T1 sequence (whole entry)
Description: Inhibition of human GST-fused 15-PGDH expressed in Escherichia coli BL21 using PGE2 as substrate assessed as formation of NADH by fluorescence spectrophotometric analysis. The gist of the method:
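GST-tagged 15-PGDH from pGEX-2T in E. coli BL-21 LysS, IPTG-induced 12 h at 25 °C, glutathione-Sepharose purified. Triplicates per concentration; IC50 derived.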

The target in assay [5] is T1, 15-hydroxyprostaglandin dehydrogenase [NAD(+)] (Homo sapiens). Kind of assay: Inhibition of 15-PGDH in IL-1beta-stimulated human A549 cells assessed as increase in PGE2 level at 5 uM after 5 hrs by enzyme immunoassay relative to control. It counts as cell-based. The settings on record: in the assay text read “after 12 hrs” for “after 5 hrs”. The gist of the method: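 A549 cells seeded at 5×10^5 per well, incubated overnight in RPMI with FBS and antibiotic at 37 °C, 5% CO₂, then treated with inhibitor at 5 μM. Medium collected (text gives 5 h in one passage, 12 h in methods). PGE₂ measured by kit enzyme immunoassay and compared with untreated control. Three independent experiments.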

pIC50: −log10 of the molar value. Active and inactive are the calls of the source. No cut-off for these calls is given here.

As to `O=C1N=C(O)S/C1=C\c1ccc(OCCc2ccccc2)c(Cl)c1`, the result in assay [1] was Active. Also, the inhibition result in assay [2] was “Dose-dependent effect”. Besides, the fold change (FC) in assay [3] was 5.

As a reminder, the pIC50 is −log10 of the IC50, conventionally taken in molar units. Regarding `CC(Oc1ccc(/C=C2\SC(=O)NC2=O)cc1Cl)C1CC1` (stereo unspecified), the pIC50 in assay [4] was 6.88.

Take `O=C1NC(=O)/C(=C/c2ccc(OCCC3CCCC3)cc2Cl)S1`: the pIC50 in assay [4] was 7.38.

As for `O=C1NC(=O)/C(=C/c2ccc(OC(=O)c3cccs3)c(Cl)c2)S1`, in assay [4], the pIC50 was 6.58.

As for `C=C(C)C1CCC(COc2ccc(/C=C3\SC(=O)NC3=O)cc2Cl)CC1` (stereo unspecified), the pIC50 in assay [4] was 7.12.

As for `O=C1N=C(O)S/C1=C\c1ccc(OCCC2CCCCC2)cc1Cl`, the negative-log IC50 (pIC50) in assay [4] was 7.89.

Take `O=C1NC(=O)/C(=C/c2ccc(OCCOC3CCCCC3)c(Cl)c2)S1`: the pIC50 in assay [4] was 7.70.

Turning to `O=C1NC(=O)/C(=C/c2ccc(OCC3CCCC3)c(Cl)c2)S1`, in assay [4], the negative-log IC50 (pIC50) was 7.96.

On to `O=C1N=C(O)S/C1=C\c1ccc(OCc2ccccc2)c(Cl)c1`, for which the inhibition result in assay [5] was “Active”. Further, the inhibition entry in assay [2] was “Dose-dependent effect”.

`O=C1NC(=O)/C(=C/c2ccc(OCCCCc3ccccc3)cc2Cl)S1`: the pIC50 in assay [4] is 7.09.

As for `O=C1N=C(O)S/C1=C\c1ccc(OCCCc2ccccc2)c(Cl)c1`, the inhibition result in assay [5] was “Active”. Besides, the inhibition result in assay [2] is “Dose-dependent effect”.

For the compound `O=C1NC(=O)/C(=C/c2ccc(OCc3ccc([N+](=O)[O-])cc3)c(Cl)c2)S1`, in assay [4], the negative-log IC50 (pIC50) was 6.03.

For `CC(C)OCCOc1ccc(/C=C2\SC(=O)NC2=O)c(Cl)c1`, the pIC50 in assay [4] is 5.98.

On to `O=C1NC(=O)/C(=C/c2ccc(OCc3ccc([N+](=O)[O-])cc3)cc2Cl)S1`, for which, in assay [4], the pIC50 is 5.34.

With `O=C1NC(=O)/C(=C/c2ccc(OCC3CC4CCC3C4)c(Cl)c2)S1` (stereo unspecified), the pIC50 in assay [4] was 6.78.

As for `O=C1NC(=O)/C(=C/c2ccc(OCCOC3CCCCC3)cc2Cl)S1`, the pIC50 in assay [4] was 6.68.

With `O=C1NC(=O)/C(=C/c2ccc(Oc3cccc([N+](=O)[O-])c3)c(Cl)c2)S1`, the pIC50 in assay [4] is 7.00.

For `O=C1NC(=O)/C(=C/c2ccc(OCCc3ccccn3)c(Cl)c2)S1`, the pIC50 in assay [4] was 5.35.

As to `O=C1NC(=O)/C(=C/c2ccc(Oc3cccc(/C=C/[N+](=O)[O-])c3)c(Cl)c2)S1`, the pIC50 in assay [4] is 7.23.

Take `O=C1NC(=O)/C(=C/c2ccc(Oc3cccc4c3CCCC4=O)c(Cl)c2)S1`: the pIC50 in assay [4] was 7.15.

Regarding `O=C1NC(=O)/C(=C/c2ccc(OCCc3ccc([N+](=O)[O-])o3)c(Cl)c2)S1`, the pIC50 in assay [4] was 6.91.

For `O=C1N=C(O)S/C1=C\c1ccc(OCCCCc2ccccc2)c(Cl)c1`, the inhibition entry in assay [5] was “Active”. Further, the inhibition result in assay [2] is “Dose-dependent effect”.

For the compound `O=C1NC(=O)/C(=C/c2ccc(OCC3CCC3)c(Cl)c2)S1`, the pIC50 in assay [4] was 8.05.

In the case of `CCc1ccc(CCOc2ccc(/C=C3\SC(=O)NC3=O)cc2Cl)nc1`, the pIC50 in assay [4] was 5.68.

As to `Cc1ncsc1CCOc1ccc(/C=C2\SC(=O)NC2=O)cc1Cl`, the pIC50 in assay [4] was 5.29.

On to `O=C1NC(=O)/C(=C/c2ccc(OCc3ccc4c(c3)OCO4)c(Cl)c2)S1`, for which the pIC50 in assay [4] was 6.71.
